Hits are enriched below; roughly 6.8% of the tested compounds scored in any of these assays.
HER2 expr 66K: inhibitors of human Her2 kinase expression; AID 645; HER2 level % of control, % at 10 µM; hit rate 0.69% among 65,000; SKBR-3 HER2 protein level, AlphaScreen, 18-24 h; hits give low values; P04626;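 active = HER2 level under 5% of the carrier-only control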;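 note: lower value means stronger loss of Her2 protein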
Cdc25B inh: inhibitors of human Cdc25B phosphatase; P30305; hit rate 0.1% among 65,000; inhibition, %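 (compounds tested at 10 µM final in the well)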; recombinant Cdc25B, OMFP fluorescence Ex485/Em525; in the data active = inhibition above about 50%
DUSP1 inh: blocks human MKP-1 phosphatase activity; P28562; recombinant MKP-1, OMFP hydrolysis fluorescence; inhibition, %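 (compounds tested at a single concentration somewhere between 10 and 100 µM)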; hit rate 0.15% among 65,000; AID 374;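 active = inhibition above about 50%, limit read from the data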
Target sequence (P28562 whole entry, looked up): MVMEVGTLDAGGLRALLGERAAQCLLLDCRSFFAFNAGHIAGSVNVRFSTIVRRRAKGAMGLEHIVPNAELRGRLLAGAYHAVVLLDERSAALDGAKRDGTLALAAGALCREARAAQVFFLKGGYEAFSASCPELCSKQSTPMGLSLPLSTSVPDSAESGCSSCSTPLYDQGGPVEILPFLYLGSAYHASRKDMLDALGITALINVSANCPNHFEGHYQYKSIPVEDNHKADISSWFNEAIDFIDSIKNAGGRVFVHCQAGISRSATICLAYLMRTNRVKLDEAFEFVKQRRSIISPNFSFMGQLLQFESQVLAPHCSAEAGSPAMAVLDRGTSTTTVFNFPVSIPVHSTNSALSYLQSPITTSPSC
HEK293 NFkB inh: inhibitors of the PMA/ionomycin-induced NF-kB reporter in HEK293 cells; HEK-293 NF-kB luciferase reporter, luminescence; inhibition, % at 3 µM; hit rate 0.21% among 62,000; AID 465;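 active = inhibition above the mean of all tested compounds plus 3 SD, cut at about 40% in these data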
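Timing: 1 h pretreatment, 16 h stimulation, 37 °C; system: HEK-293 cells with stable firefly luciferase reporter driven by four HIV NF-kB elements; doses: 3 µM once, 0.30% DMSO; measured by: luciferase luminescence; control set: DMSO and 10 µM reference inhibitor; repeats: single test; reagent: PMA plus ionomycin mix as NF-kB-activating stimulus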
M1 ag: agonists of M1 muscarinic receptor; CHO-M1 cells, Fluo-4 calcium fluorescence, agonist mode; hits give high values; B-score at 10 µM; hit rate 3% among 64,000;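 active = fluorescence rise, raw or as B-score row- and column-corrected plate score, outside the 99.7% band of its plate's samples, either direction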
M1 antagonist: blocks the rat M1 muscarinic receptor response to acetylcholine | P08482 | CHO-M1 cells, Fluo-4 calcium, ACh EC80 antagonist mode; hits give low values | B-score at 10 µM | hit rate 3.4% among 64,000 | AID 628;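 active = calcium fluorescence response, raw or row-and-column corrected B-score, differing from the plate sample mean either way at a set confidence level, mostly lower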
M1 antag confirm: confirmation of rat M1 muscarinic receptor antagonists; CHO-M1 cells, Fluo-4 calcium, ACh EC80 antagonism; hits give low values; shares compounds with M1 antagonist; hit rate 43% among 1,700; calcium response (max-min fluorescence) at 10 µM; AID 677;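 active = calcium response below the same-plate mean of wells given acetylcholine alone at its 80%-effect dose, minus 3 SD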
mGluR4 antag: mGluR4 (human) activity, M1 antagonist secondary assay; shares compounds with M1 antagonist; CHO-mGluR4 calcium flux, Fluo-4 fluorescence, glutamate EC80; hits give low values; fluorescence response (max-min) at 10 µM; hit rate 0.9% among 1,700;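 active = fluorescence response below the plate's average for near-maximal glutamate wells, less 3 SD of those wells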;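 note: raw unnormalized fluorescence span taken in the window right after glutamate addition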
Of the large screens only hits and unclear results are named; the others gave an inactive call (follow-up assays come after a bar, where shown).

CCc1nnc2c3cnn(-c4ccc(C)c(C)c4)c3ncn12	none (no result: HER2 expr 66K, Cdc25B inh, DUSP1 inh)
COCCCn1c(=S)[nH]c2ccc(N3CCOCC3)cc2c1=O	M1 antagonist -10.6 | M1 antag confirm inactive | mGluR4 antag inactive
CS(=O)(=O)c1ccc2nc(NC(=O)CN3CCN(Cc4ccccc4)CC3)sc2c1	M1 antagonist -2.5 | M1 antag confirm inactive | mGluR4 antag inactive
CC(=O)c1c(C)[nH]c(C(=O)OCC(=O)Nc2ncc(Cl)c(C)c2Cl)c1C	M1 antagonist -15 | M1 antag confirm inactive | mGluR4 antag inactive
CC1CCN(CCCn2c(=S)[nH]c3ccccc3c2=O)CC1	none
O=S(=O)(c1ccc2c(c1)OCCO2)N1CCN(c2cccc(Cl)c2)CC1	none
O=C(CCS(=O)(=O)c1cccc2nonc12)N1CCN(c2ccc(F)cc2)CC1	M1 antagonist -6.86 | M1 antag confirm inactive | mGluR4 antag inactive
COc1ccc(NC(=O)c2ccc(CN3CCN(c4ccccc4)CC3)cc2)cc1OC	M1 antagonist -2.73 | M1 antag confirm inactive | mGluR4 antag inactive
CCN1CCN(CCCNC(=O)c2cc3sccc3n2CC)CC1	M1 antagonist -1.65 | M1 antag confirm inactive | mGluR4 antag inactive
COc1ccc(C2CC(c3cc(OC)ccc3OC)n3nnnc3N2)cc1 (configuration not stated)	M1 antagonist -17 | M1 antag confirm inactive | mGluR4 antag inactive
CCCS(=O)(=O)Nc1cc(C(F)(F)F)ccc1OCCOC	none
O=C(NC12CC3CC(CC(C3)C1)C2)N1CCC(O)CC1	none
CCOc1cc(S(=O)(=O)n2nc(C)cc2C)ccc1F	M1 antagonist -5.2 | M1 antag confirm inactive | mGluR4 antag inactive
COc1ccc(OC)c(C2C(C(C)=O)=C(O)C(=O)N2Cc2cccnc2)c1 (configuration not stated)	none
Oc1ccccc1Oc1ncc(Br)c(N2CCOCC2)n1	M1 antagonist -16.9 | M1 antag confirm 16 | mGluR4 antag inactive
CCOC(=O)c1[nH]c2ccc(OC)cc2c1NC(=O)CCN1CCc2ccccc2C1	M1 antagonist -3.1 (no result: HEK293 NFkB inh) | M1 antag confirm 418 | mGluR4 antag inactive
CN(CC(=O)Nc1ccncc1)S(=O)(=O)c1ccc(Cl)cc1	none
O=S(=O)(NCC1CCCO1)c1ccc(Oc2ccccc2)cc1 (configuration not stated)	none
CCC(Sc1nc2c(cnn2-c2ccccc2)c(=O)[nH]1)C(=O)OC (configuration not stated)	M1 antagonist -2.38 | M1 antag confirm inactive | mGluR4 antag inactive
CCCCc1c(C)nn(-c2nnc3c4ccccc4n(CC)c3n2)c1C	M1 antagonist -2.7 | M1 antag confirm inactive | mGluR4 antag inactive
CCN(CC)CCNC(=O)c1c(C)oc2cc(Br)c(OC)cc12	none (no result: HEK293 NFkB inh)
Cc1c(C#N)c(SCC(N)=O)nc2c1CCCC2	M1 antagonist -1.96 | M1 antag confirm inactive | mGluR4 antag inactive
Cc1ccc(NC(=O)c2ccco2)cc1NC(=O)CSc1nnc(-c2cccs2)n1C	none
Cc1cc(N2CCC(N(C)C3CCCC3)CC2)nc2cc(O)ccc12	M1 antagonist -0.69 | M1 antag confirm 579 | mGluR4 antag inactive
COC(=O)c1ccc(NC(=O)C2C3C=CC(O3)C2C(=O)O)cc1 (configuration not stated)	none
CCN1CCN(CCCOc2ccc(-c3ccccc3)cc2)CC1	M1 antagonist -3.5 | M1 antag confirm 197 | mGluR4 antag inactive
COc1ccc(N2CCN(Cc3cc(=O)oc4cc5c(cc34)CCCC5)CC2)cc1	none
CCc1cc(C(=O)COc2ccccc2F)c(O)cc1O	none
CCn1c(C(=O)NCCCN2CCc3ccccc3C2)cc2sccc21	M1 antagonist -3.63 | M1 antag confirm 492 | mGluR4 antag inactive

Screening data from PubChem.
